Measured values reported in ChEMBL document CHEMBL1137302 (J Med Chem, 2006).
pEC50, pKi: −log10 of the molar value. Calls of active or inactive are those of the source. No cut-off for these calls is given here.

Experiments:
[1] = target: T1, D(4) dopamine receptor (Homo sapiens) (UniProt P21917); assay: Activity at human D4.4 receptor in HEK293 cells co-expressing Galphaqo5 by FLIPR; type: functional, cell-based
T1 sequence (whole entry): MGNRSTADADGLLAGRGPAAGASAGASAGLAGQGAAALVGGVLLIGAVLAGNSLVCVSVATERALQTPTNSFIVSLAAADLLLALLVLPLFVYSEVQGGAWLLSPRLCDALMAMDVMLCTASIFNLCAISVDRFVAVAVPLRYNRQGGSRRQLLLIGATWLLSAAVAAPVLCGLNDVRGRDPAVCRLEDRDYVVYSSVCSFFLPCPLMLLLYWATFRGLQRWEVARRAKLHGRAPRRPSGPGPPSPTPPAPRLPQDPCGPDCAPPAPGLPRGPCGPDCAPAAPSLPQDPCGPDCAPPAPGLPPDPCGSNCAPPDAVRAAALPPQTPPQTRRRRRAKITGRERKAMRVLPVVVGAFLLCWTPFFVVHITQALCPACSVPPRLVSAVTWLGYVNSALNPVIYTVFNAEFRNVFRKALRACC

Rattus norvegicus [2] = assay: Proerectile activity in rat measured as incidence of penile erection at 0.01 umol/kg, sc; type: functional
How it was run: (§1)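 Conscious male rats dosed subcutaneously. Penile erection incidence scored over 60 min after injection; values are % ± SEM, with significance tested against control.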

D(4) dopamine receptor [3] = target: T2, D(4) dopamine receptor (Homo sapiens, UniProt P21917); assay: Agonist activity at human D4.4 receptor in HEK293 cells coexpressing G-alpha-qo5 by FLIPR; type: functional, cell-based
T2 sequence (P21917 whole entry): T1 sequence (whole entry)

Rattus norvegicus [4] = assay: Blockade of ABT-670-induced erctogenic activity in rat at 3 umol/kg, ip; type: functional, organism-based
D(2) dopamine receptor [5] = target: T3, D(2) dopamine receptor (Homo sapiens, UniProt P14416); assay: Binding affinity to human D2S receptor
T3 sequence (P14416 whole entry): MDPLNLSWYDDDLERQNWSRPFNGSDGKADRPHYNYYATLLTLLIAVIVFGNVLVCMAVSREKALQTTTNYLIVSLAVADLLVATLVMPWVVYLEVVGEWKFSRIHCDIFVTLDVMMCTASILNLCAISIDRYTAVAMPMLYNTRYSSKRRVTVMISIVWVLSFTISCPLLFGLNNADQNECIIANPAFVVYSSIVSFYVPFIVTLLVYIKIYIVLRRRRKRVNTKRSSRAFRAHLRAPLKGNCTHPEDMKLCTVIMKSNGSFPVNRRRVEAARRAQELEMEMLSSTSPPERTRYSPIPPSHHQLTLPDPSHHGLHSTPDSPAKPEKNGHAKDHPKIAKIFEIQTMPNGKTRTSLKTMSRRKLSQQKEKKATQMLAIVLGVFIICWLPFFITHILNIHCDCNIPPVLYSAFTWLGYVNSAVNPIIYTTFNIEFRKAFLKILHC

[6] = target: D(3) dopamine receptor (Homo sapiens) (UniProt P35462); assay: Agonist activity at human D3 receptor in HEK293 cells coexpressing G-alpha-qo5 by FLIPR upto 10 uM; type: functional, cell-based
D(3) dopamine receptor (Homo sapiens), sequence (P35462 whole entry): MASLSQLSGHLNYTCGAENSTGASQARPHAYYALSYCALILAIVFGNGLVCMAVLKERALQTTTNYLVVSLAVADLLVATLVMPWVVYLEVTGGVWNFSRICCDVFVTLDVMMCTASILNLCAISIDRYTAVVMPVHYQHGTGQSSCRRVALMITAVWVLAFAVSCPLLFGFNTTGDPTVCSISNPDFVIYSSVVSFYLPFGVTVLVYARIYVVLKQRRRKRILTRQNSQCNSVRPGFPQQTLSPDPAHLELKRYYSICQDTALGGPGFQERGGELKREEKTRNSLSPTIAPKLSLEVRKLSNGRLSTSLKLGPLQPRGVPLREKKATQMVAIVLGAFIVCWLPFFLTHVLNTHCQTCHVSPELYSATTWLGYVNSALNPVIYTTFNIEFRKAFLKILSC

Mustela putorius furo [7] = species: Mustela putorius furo; assay: Induction of emesis in ferret; type: functional, organism-based
Mustela putorius furo [8] = species: Mustela putorius furo; assay: Induction of nausea in ferret; type: functional, organism-based
D(4) dopamine receptor [9] = target: T4, D(4) dopamine receptor (Rattus norvegicus, UniProt P30729); assay: Agonist activity at rat D4 receptor in HEK293 cells coexpressing G-alpha-qo5 by FLIPR; type: functional, cell-based
T4 sequence (P30729 whole entry): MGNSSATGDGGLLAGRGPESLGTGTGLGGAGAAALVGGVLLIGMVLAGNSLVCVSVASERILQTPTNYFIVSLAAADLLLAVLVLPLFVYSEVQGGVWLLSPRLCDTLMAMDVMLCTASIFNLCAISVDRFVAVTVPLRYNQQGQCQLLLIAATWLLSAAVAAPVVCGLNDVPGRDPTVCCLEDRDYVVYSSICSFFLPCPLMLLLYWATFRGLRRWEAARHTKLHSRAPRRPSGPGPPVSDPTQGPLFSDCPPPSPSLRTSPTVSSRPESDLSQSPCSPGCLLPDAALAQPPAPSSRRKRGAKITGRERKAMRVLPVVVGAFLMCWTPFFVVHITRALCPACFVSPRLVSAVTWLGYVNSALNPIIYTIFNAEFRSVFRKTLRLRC

[10] = target: T5, D(4) dopamine receptor (Rattus norvegicus) (UniProt P30729); assay: Agonist activity at rat D4 receptor in HEK293 cells co-expressing Galphaqo5 by FLIPR relative to dopamine; type: functional, cell-based
T5 sequence (whole entry): T4 sequence (P30729 whole entry)

D(2) dopamine receptor [11] = target: T3, D(2) dopamine receptor; assay: Agonist activity at human D2 receptor in HEK293 cells coexpressing G-alpha-qo5 by FLIPR relative to dopamine upto 10 uM; type: functional, cell-based
How it was run: (§2)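 Ca2+ flux by FLIPR in HEK cells cotransfected with the D2 receptor (human, ferret or rat) plus chimeric G protein Gqo5.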

[12] = target: D(2) dopamine receptor (Rattus norvegicus) (UniProt P61169); assay: Agonist activity at rat D2 receptor in HEK293 cells coexpressing G-alpha-qo5 by FLIPR relative to dopamine upto 10 uM; type: functional, cell-based; how it was run: as §2
D(2) dopamine receptor (Rattus norvegicus), sequence (P61169 whole entry): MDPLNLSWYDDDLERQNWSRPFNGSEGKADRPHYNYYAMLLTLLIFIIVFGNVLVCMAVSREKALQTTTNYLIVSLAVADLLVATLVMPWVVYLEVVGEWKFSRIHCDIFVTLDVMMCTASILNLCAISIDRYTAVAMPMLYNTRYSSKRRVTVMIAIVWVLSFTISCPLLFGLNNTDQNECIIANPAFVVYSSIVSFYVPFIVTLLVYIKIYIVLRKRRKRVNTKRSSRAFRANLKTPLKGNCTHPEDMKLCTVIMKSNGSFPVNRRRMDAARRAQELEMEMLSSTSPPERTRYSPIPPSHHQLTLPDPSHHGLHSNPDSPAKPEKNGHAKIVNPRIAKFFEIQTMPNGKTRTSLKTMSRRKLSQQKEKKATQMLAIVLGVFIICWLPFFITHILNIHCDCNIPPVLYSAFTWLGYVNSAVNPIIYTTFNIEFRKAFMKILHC

D(2) dopamine receptor [13] = target: T3, D(2) dopamine receptor; assay: Displacement of [125I]7-OH-PIPAT from human D2L receptor expressed in HEK293 cell membrane; type: cell membranes
D(4) dopamine receptor [14] = target: T2, D(4) dopamine receptor; assay: Displacement of [3H]A369508 from human D4 receptor expressed in HEK293 cell membrane; type: cell membranes
Rattus norvegicus [15] = assay: Proerectile activity in rat measured as incidence of penile erection at 0.03 umol/kg, sc; type: functional; how it was run: as §1
[16] = Bioavailability in Sprague-Dawley rat at 1 mg/kg, po; type: ADME, organism-based; conditions: in vivo
How it was run: (§3)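 Single 1 mg/kg dose given iv, sc or orally to Sprague-Dawley rats, dogs and monkeys; plasma concentrations followed over time (mean ± SEM, n = 3). Cmax, AUC, half-life, clearance and bioavailability calculated from the curves.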

[17] = test system: D(2) dopamine receptor (Mustela putorius furo); assay: Agonist activity at ferret D2 receptor in HEK293 cells coexpressing Galphaqo5 by FLIPR relative to dopamine upto 10 uM
[18] = target: Phosphodiesterase 1 (Homo sapiens) (UniProt P54750+Q01064+Q14123); assay: Activity at PDE1 at 10 uM; type: protein assay
How it was run: (§4)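 Broad selectivity panel (over 70 receptors, ion channels and neuronal receptors, PDE1-6 included) run at a single 10 µM concentration.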

[19] = target: cGMP-dependent 3',5'-cyclic phosphodiesterase (Homo sapiens) (UniProt O00408); assay: Activity at PDE2 at 10 uM; how it was run: as §4
cGMP-dependent 3',5'-cyclic phosphodiesterase (Homo sapiens), sequence (O00408 whole entry): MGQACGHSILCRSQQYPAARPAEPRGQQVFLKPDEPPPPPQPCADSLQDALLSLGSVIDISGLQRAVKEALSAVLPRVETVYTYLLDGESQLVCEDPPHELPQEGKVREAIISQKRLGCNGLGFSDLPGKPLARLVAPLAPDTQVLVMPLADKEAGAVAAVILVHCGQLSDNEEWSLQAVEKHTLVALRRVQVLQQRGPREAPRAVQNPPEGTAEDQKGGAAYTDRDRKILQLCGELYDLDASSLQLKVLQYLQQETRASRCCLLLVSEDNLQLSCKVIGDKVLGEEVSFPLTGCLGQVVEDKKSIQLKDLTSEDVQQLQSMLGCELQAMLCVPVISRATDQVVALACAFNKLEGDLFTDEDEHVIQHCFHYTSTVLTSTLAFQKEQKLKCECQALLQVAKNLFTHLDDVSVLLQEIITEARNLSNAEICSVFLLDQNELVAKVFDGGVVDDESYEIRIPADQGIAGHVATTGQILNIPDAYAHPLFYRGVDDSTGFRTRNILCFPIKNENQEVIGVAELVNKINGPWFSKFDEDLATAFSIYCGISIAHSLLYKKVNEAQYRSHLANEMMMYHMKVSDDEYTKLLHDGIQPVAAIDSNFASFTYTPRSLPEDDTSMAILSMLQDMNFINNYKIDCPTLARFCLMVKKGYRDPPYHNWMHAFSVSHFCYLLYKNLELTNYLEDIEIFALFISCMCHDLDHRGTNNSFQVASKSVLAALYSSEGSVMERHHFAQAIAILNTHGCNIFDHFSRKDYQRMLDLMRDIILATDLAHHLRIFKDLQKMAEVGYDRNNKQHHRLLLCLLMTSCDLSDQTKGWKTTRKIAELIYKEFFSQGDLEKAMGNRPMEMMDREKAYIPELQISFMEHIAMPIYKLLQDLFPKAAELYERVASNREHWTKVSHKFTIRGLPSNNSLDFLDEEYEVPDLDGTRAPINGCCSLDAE

[20] = target: Phosphodiesterase 3 (Homo sapiens) (UniProt Q14432+Q13370); assay: Activity at PDE3 at 10 uM; type: protein assay; how it was run: as §4
[21] = target: Phosphodiesterase 4 (Homo sapiens) (UniProt P27815+Q08499+Q07343+Q08493); assay: Activity at PDE4 at 10 uM; type: protein assay; how it was run: as §4
[22] = target: cGMP-specific 3',5'-cyclic phosphodiesterase (Homo sapiens) (UniProt O76074); assay: Activity at PDE5 at 10 uM; how it was run: as §4
[23] = target: Phosphodiesterase 6 (Homo sapiens) (UniProt Q13956+P18545+P35913+O43924+P16499+P51160); assay: Activity at PDE6 at 10 uM; type: protein assay; how it was run: as §4
Rattus norvegicus [24] = assay: Proerectile activity in rat measured as incidence of penile erection at 0.3 umol/kg, sc; type: functional
How it was run: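 Conscious male rats were given a single subcutaneous injection and observed for penile erections over the following 60 min. The read-out was the incidence of erections, expressed as % of animals ± SEM (n = 12–32 animals per group), with significance tested against controls. The value is the maximal incidence at the maximally effective dose.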

[25] = Bioavailability in Sprague-Dawley rat at 1 mg/kg, sc; type: ADME, organism-based; conditions: in vivo; how it was run: as §3
[26] = Half life in Sprague-Dawley rat at 1 mg/kg, sc; type: ADME, organism-based; design: dose 1 mg/kg, route subcutaneous; conditions: in vivo; how it was run: as §3
[27] = Half life in Sprague-Dawley rat at 1 mg/kg, po; type: ADME, organism-based; design: dose 1 mg/kg, route oral; conditions: in vivo; how it was run: as §3
[28] = Oral bioavailability in rat; type: ADME, organism-based; conditions: in vivo; how it was run: as §3
[29] = Oral bioavailability in dog; type: ADME, organism-based, Canis lupus familiaris; conditions: in vivo; how it was run: as §3
[30] = Oral bioavailability in monkey; type: ADME, organism-based, Macaca mulatta; conditions: rhesus monkey, in vivo; how it was run: as §3
hERG = hERG (Homo sapiens, UniProt Q12809); assay: Blockade of current at hERG expressed in HEK293 cells at 3 ug/mL; type: cell-based; conditions: HEK293 cells that express hERG
hERG, sequence (Q12809 whole entry): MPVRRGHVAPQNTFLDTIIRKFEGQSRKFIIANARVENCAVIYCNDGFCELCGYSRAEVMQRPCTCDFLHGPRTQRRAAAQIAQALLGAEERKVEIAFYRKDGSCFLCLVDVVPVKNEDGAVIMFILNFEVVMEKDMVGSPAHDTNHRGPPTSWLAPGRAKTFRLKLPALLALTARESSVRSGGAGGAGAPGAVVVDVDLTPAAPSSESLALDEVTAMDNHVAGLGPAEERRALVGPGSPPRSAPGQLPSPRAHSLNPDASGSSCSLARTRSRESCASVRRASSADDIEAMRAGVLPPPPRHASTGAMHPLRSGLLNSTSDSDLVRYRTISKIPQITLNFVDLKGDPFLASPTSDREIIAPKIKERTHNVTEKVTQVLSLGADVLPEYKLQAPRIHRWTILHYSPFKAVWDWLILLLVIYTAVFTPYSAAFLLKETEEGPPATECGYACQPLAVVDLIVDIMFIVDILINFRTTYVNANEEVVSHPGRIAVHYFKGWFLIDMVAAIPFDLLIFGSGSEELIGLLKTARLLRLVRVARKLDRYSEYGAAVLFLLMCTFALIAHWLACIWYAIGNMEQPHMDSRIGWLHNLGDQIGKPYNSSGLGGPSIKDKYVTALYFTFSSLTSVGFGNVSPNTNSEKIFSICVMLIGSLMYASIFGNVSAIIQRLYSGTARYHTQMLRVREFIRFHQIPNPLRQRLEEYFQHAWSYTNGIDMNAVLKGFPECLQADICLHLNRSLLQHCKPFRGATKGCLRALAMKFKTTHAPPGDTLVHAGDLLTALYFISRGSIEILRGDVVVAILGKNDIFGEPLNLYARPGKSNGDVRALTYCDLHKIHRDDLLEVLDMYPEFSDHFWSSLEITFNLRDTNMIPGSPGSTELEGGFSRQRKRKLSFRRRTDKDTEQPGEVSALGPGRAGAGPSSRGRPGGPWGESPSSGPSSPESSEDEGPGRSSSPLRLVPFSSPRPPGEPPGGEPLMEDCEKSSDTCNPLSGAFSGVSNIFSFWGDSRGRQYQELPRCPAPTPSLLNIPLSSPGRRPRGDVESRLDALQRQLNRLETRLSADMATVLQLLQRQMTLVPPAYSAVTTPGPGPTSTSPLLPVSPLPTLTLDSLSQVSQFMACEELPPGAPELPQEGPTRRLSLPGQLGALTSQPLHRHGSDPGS
How it was run: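 hERG stably expressed in HEK293 cells; whole-cell voltage clamp. Pipette: K aspartate/KCl/EGTA/MgATP, pH 7.3. Bath: NaCl-based HEPES, pH 7.4. Compound dissolved in DMSO (≤0.1%), one concentration per cell. Steps to -25 to +50 mV for 3 s, then -50 mV for 4 s, from -80 mV every 15 s; tail current measured against DMSO vehicle.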

[31] = Effect on canine cardiac Purkinje fiber repolarization measured as prolongation of action potential duration at 1.6 ug/mL; type: functional, Canis lupus familiaris
How it was run: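 Canine Purkinje fibres impaled with 3 M KCl microelectrodes after at least 30 min equilibration under stimulation. Bath: 131 mM NaCl, 18 mM NaHCO3, 4 mM KCl, 2 mM CaCl2. Baseline APD90 recorded at BCL 2 s, 800 and 400 ms. Each fibre then received two ascending concentrations, each with 25 min equilibration and re-recording at all three rates.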

D(4) dopamine receptor [32] = target: T2, D(4) dopamine receptor; assay: Displacement of [3H]spiperone from human D4 receptor expressed in HEK293 cell membrane; type: cell membranes
D(2) dopamine receptor [33] = target: T3, D(2) dopamine receptor; assay: Binding affinity at human D2L receptor by displacement of [125I]-7-OH-PIPAT in membranes
D(2) dopamine receptor [34] = target: T3, D(2) dopamine receptor; assay: Agonist activity at human D2 receptor in HEK293 cells coexpressing G-alpha-qo5 by FLIPR; type: functional, cell-based
[35] = target: T1, D(4) dopamine receptor (Homo sapiens); assay: Agonist activity at human D4.4 receptor in HEK293 cells coexpressing G-alpha-qo5 by FLIPR with relative to dopamine upto 10 uM; type: functional, cell-based

Cc1ccc([N+](=O)[O-])cc1NC(=O)CN1CCC(c2cccc[n+]2[O-])CC1
Activity ([1]; filed as agonist): Agonist | Activity (Rattus norvegicus [2]): 83% | pEC50 (D(4) dopamine receptor [3]): 6.87

CN1CCN(C2=Nc3cc(Cl)ccc3Nc3ccccc32)CC1
Activity (Rattus norvegicus [4]): Active

Cc1cc(F)ccc1NC(=O)CN1CCC(c2cccc[n+]2[O-])CC1
pKi (D(2) dopamine receptor [5]): < 5.00 | Activity [6]: inactive | Activity (Mustela putorius furo [7]): inactive | Activity (Mustela putorius furo [8]): inactive | pEC50 (D(4) dopamine receptor [9]): 7.00 | Efficacy [10]: 76% | Activity (D(2) dopamine receptor [11]): inactive | Activity [12]: inactive | Activity ([1]; filed as agonist): Agonist | pKi (D(2) dopamine receptor [13]): < 5.00 | pKi (D(4) dopamine receptor [14]): 6.39 | Activity (Rattus norvegicus [15]): 67% | pEC50 (D(4) dopamine receptor [3]): 7.22 | bioavailability [16]: 7% | Activity [17]: inactive

Cc1cccc(NC(=O)CN2CCC(c3cccc[n+]3[O-])CC2)c1
pKi (D(2) dopamine receptor [5]): < 5.00 | Activity [6]: inactive | Activity (Mustela putorius furo [7]): inactive | Activity (Mustela putorius furo [8]): inactive | pEC50 (D(4) dopamine receptor [9]): 7.24 | Efficacy [10]: 80% | Activity (D(2) dopamine receptor [11]): inactive | Activity [12]: inactive | Activity ([1]; filed as agonist): Agonist | pKi (D(2) dopamine receptor [13]): < 5.00 | pKi (D(4) dopamine receptor [14]): 6.53 | Activity [18]: inactive | Activity [19]: inactive | Activity [20]: inactive | Activity [21]: inactive | Activity [22]: inactive | Activity [23]: inactive | Activity (Rattus norvegicus [24]): 75% | pEC50 (D(4) dopamine receptor [3]): 7.49 | bioavailability [16]: 11% | bioavailability [25]: 61% | half-life [26]: 30 min | half-life [27]: 18 min | bioavailability [28]: 11% | bioavailability [29]: 70% | bioavailability [30]: 28% | inhibition at 3 ug/mL (hERG): 44.8% | Activity [31]: 12%

Cc1cccc(C(=O)NCN2CCC(c3ccccn3)CC2)c1
pKi (D(2) dopamine receptor [13]): 5.46 | pKi (D(4) dopamine receptor [32]): 7.49 | Activity (Rattus norvegicus [15]): 83% | pEC50 (D(4) dopamine receptor [3]): 8.05 | bioavailability [16]: 2% | bioavailability [25]: 76% | half-life [26]: 36 min | pKi (D(2) dopamine receptor [33]): 5.46

COc1ccccc1C1CCN(CNC(=O)c2cccc(C)c2)CC1
pEC50 (D(2) dopamine receptor [34]): < 5.00 | Activity ([1]; filed as partial agonist): Partial agonist | pKi (D(2) dopamine receptor [13]): 7.57 | pKi (D(4) dopamine receptor [14]): 8.89 | pEC50 (D(4) dopamine receptor [3]): 6.69

O=C(CN1CCC(c2cccc[n+]2[O-])CC1)Nc1ccccn1
Activity [35]: inactive
